The record followed here is ChEMBL document CHEMBL2429727, “Syntheses, biological evaluation and SAR of ingenol mebutate analogues for treatment of actinic keratosis and non-melanoma skin cancer” (Bioorg Med Chem Lett, 2013).

A value given as a limit tells only on which side of the number the result lay.

As a reminder, the EC50 is the concentration that produces a half-maximal response. As usually defined, the Emax is the size of the effect at its maximum, as opposed to the concentration needed.

The target in data set [1] is Protein kinase C delta type (Homo sapiens, UniProt Q05655). Briefly: Activation of PKCdelta (unknown origin) using phosphatidylserine […]. The method in brief:
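PKCdelta assayed in vitro by phosphorylation of a PKC peptide substrate, with 0.05 mg/mL phosphatidylserine and no diacylglycerol so stimulation could be seen. Compounds serially diluted at semilogarithmic intervals, twelve points from 10 µM. Reaction started by adding ATP.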

Data set [2] is described as follows: Induction of necrosis in human HeLa cells after 30 mins by resazurin assay. Format: cell-based. The following applies: read-out: LC50. The method in brief: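 HeLa cells exposed to increasing ester concentrations up to 400 µM for 30 min at 37 °C. Remaining metabolic activity then read with a resazurin-based dye. LC50 is the concentration causing 50% loss of metabolic activity.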
(Alamar Blue is a resazurin reagent that responds to reducing activity.)

The subject of data set [3] is Keratinocyte. The experiment in a line: Induction of IL-8 release in human primary epidermal keratinocytes after 6 hrs by HTRF assay. Format: functional, cell-based. Background: In TR-FRET formats the signal depends on donor and acceptor labels being close together.
Data set [4] has as its system Keratinocyte. The experiment in a line: Induction of IL-8 release in human primary epidermal keratinocytes after 6 hrs by HTRF assay relative to ingenol mebutate. Format: functional.
Data set [5] deals with Keratinocyte. The experiment in a line: Induction of TNFalpha release in human primary epidermal keratinocytes after 6 hrs relative to ingenol mebutate. Format: functional. The method in brief: (§1)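 Human adult log-phase primary epidermal keratinocytes subcultured at 10,000 cells/well. Incubated with titrated compound for 6 h at 37 °C in humidified 95% air/5% CO2. Secreted cytokines quantified on 4-spot cytokine plates. EC50 is the concentration giving 50% of the maximum effect of the ingenol mebutate reference. Emax is maximal response relative to that reference.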

In data set [6] the test system is Keratinocyte. The experiment in a line: Induction of TNFalpha release in human primary epidermal keratinocytes after 6 hrs. Format: functional, cell-based. The method in brief:
as §1

A short description of data set [7]: Induction of oxidative burst in polymorphonuclear leukocytes (unknown origin) isolated from buffy coat at 10 uM after 40 mins by fluorescence assay relative to ingenol mebutate. Format: functional. The method in brief:
(§2)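 PMN isolated and purified from fresh buffy coats, then incubated 40 min at ambient temperature with titrated compound (top concentration 10 µM) premixed with hydroethidine. Respiratory burst read as fluorescence in relative light units, emission 579 nm, excitation 485 nm. EC50 and Emax are expressed relative to the maximum effect of the ingenol mebutate reference.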

The nature of data set [8]: Induction of oxidative burst in polymorphonuclear leukocytes (unknown origin) isolated from buffy coat after 40 mins by fluorescence assay. Format: functional, cell-based. The method in brief:
as §2

Data set [9] in a line: Chemical stability of the compound in aqueous buffer assessed as drug recovery after 16 hrs at pH 7.4 by HPLC analysis. Format: physicochemical. The settings on record: read-out: Drug recovery. The method in brief:
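DMSO stock diluted with pre-heated (37 °C) aqueous buffer pH 7.4 to at most 30% v/v organic content, then shaken. Held in the HPLC autosampler at 37 °C, first injected within 5 min, then injected repeatedly over 16 h. Recovery taken from the fall in compound peak area, UV detection normally at 270 nm.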

Protein kinase C delta type, sequence (Q05655 whole entry): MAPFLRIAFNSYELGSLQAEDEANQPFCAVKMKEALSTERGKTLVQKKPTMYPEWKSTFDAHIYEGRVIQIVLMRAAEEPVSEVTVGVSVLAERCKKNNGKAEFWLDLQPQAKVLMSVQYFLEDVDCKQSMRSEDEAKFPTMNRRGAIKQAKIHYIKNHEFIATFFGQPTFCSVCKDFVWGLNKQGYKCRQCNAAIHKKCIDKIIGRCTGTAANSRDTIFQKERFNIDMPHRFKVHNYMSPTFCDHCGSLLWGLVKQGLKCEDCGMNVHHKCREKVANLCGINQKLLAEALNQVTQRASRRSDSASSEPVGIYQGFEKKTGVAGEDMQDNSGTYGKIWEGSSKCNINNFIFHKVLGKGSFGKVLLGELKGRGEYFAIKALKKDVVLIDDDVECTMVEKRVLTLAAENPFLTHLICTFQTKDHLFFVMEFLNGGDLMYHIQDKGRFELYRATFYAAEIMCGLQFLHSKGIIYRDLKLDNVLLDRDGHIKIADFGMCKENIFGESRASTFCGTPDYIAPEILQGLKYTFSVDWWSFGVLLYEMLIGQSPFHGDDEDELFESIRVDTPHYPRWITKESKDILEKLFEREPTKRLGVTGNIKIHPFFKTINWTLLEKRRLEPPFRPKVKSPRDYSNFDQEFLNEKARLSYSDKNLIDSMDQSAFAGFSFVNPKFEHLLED

As for `CCCCCCCCCCCCCCCC(=O)O[C@H]1C(C)=C[C@]23C(=O)[C@@H](C=C(CO)[C@@H](O)[C@]12O)[C@H]1[C@@H](C[C@H]3C)C1(C)C`, the EC50 in [1] (read-out: EC50) was 4.7 nM; in the data set with Keratinocyte [3], 7.3 nM; with Keratinocyte [6], 8.4 nM; in data set [8] it was 28 nM. In addition, in data set [2], the CC50 at 0.5 h was 400000 nM. For the same molecule, the figures for the Emax in the data set on Keratinocyte [4] and in the data set with Keratinocyte [5] were 109% and 115%, respectively. Also, the Emax at 10 µM in data set [7] stood at 106%.

`CC1=C[C@]23C(=O)[C@@H](C=C(CO)[C@@H](O)[C@]2(O)[C@H]1OC(=O)C(C)=C(C)C)[C@H]1[C@@H](C[C@H]3C)C1(C)C`: the EC50 amounted to 5.3 nM in data set [1] (read-out: EC50), 8.6 nM in the data set with Keratinocyte [3], 8 nM in the data set with Keratinocyte [6] and 5.9 nM in [8]. Besides, the CC50 at 0.5 h in data set [2] worked out at 174000 nM. For the same molecule, the Emax with Keratinocyte [4] was found to be 102%; in the data set with Keratinocyte [5], 97%. This molecule also registered an Emax at 10 µM in [7] of 106%. In addition, the remaining at 16 h in [9] worked out at 75%.

For `CC1=C[C@]23C(=O)[C@@H](C=C(CO)[C@@H](O)[C@]2(O)[C@H]1OC(=O)C1(C)CCCCC1)[C@H]1[C@@H](C[C@H]3C)C1(C)C`, the EC50 in data set [1] (read-out: EC50) came to 2.9 nM; in the data set on Keratinocyte [3], 22 nM; in the data set with Keratinocyte [6], 13 nM; in [8] it was 7.6 nM. Besides, the CC50 at 0.5 h in data set [2] turned out to be 61000 nM. Moreover, the Emax was found to be 52% in the data set on Keratinocyte [4] and 62% with Keratinocyte [5]. This molecule gave an Emax at 10 µM in data set [7] of 127%. The remaining at 16 h in data set [9] is 70%.

Regarding `C/C=C(/C)C(=O)O[C@H]1C(C)=C[C@@]23C(=O)[C@H]([C@H]4[C@@H](C[C@H]2C)C4(C)C)[C@H](F)C(CO)=C[C@]13O`, the EC50 result in [1] was “Not Active”; in the data set with Keratinocyte [3] it was 1130 nM; in the data set on Keratinocyte [6], 1210 nM; in data set [8], 1240 nM. Besides, the Emax in the data set on Keratinocyte [4] came to 57%; with Keratinocyte [5], 67%. Also, in [9], the remaining at 16 h was more than 95%.

`C/C=C(/C(=O)O[C@H]1C(C)=C[C@]23C(=O)[C@@H](C=C(CO)[C@@H](O)[C@]12O)[C@H]1[C@@H](C[C@H]3C)C1(C)C)c1ccccc1`: the EC50 in data set [1] (read-out: EC50) came to 5.2 nM; in the data set on Keratinocyte [3], 3.8 nM; in the data set with Keratinocyte [6], 4.9 nM; in data set [8], 7.4 nM. Besides, the CC50 at 0.5 h in [2] is 103000 nM. Further, the Emax was found to be 97% in the data set on Keratinocyte [4] and 110% in the data set on Keratinocyte [5]. In data set [7], the Emax at 10 µM turned out to be 126%. Further, the remaining at 16 h in [9] was determined as 72%.

For `CCCCCCCCCC(=O)O[C@H]1C(C)=C[C@]23C(=O)[C@@H](C=C(CO)[C@@H](O)[C@]12O)[C@H]1[C@@H](C[C@H]3C)C1(C)C`, the EC50 in data set [1] (read-out: EC50) is 5.3 nM; in the data set on Keratinocyte [3], 8 nM; with Keratinocyte [6] it was 11 nM; in [8] it was 10 nM. Besides, the CC50 at 0.5 h in [2] came to 117000 nM. Further, the Emax is 94% in the data set on Keratinocyte [4] and 96% with Keratinocyte [5]. The molecule further gave an Emax at 10 µM in data set [7] of 137%.

Turning to `CC1=C[C@]23C(=O)[C@@H](C=C(CO)[C@@H](O)[C@]2(O)[C@H]1OC(=O)/C(C)=C\c1ccc(C)cc1)[C@H]1[C@@H](C[C@H]3C)C1(C)C`, in data set [2], the CC50 at 0.5 h was found to be 109000 nM. Further, the values for the EC50 (in the data set on Keratinocyte [3]; in the data set on Keratinocyte [6]; in data set [8]) were 2.1 nM, 3.1 nM and 5.9 nM, respectively. For the same molecule, the maximal effect (Emax) worked out at 87% with Keratinocyte [4] and 101% in the data set on Keratinocyte [5]. For the same molecule, in data set [7], the Emax at 10 µM worked out at 126%. Further, the remaining at 16 h in [9] was determined as 45%.

In the case of `C=C(C)C(=O)O[C@H]1C(C)=C[C@]23C(=O)[C@@H](C=C(CO)[C@@H](O)[C@]12O)[C@H]1[C@@H](C[C@H]3C)C1(C)C`, the CC50 at 0.5 h in [2] was 406000 nM. For the same molecule, the EC50 in the data set with Keratinocyte [3] worked out at 246 nM; with Keratinocyte [6] it was 213 nM; in data set [8] it was 6.1 nM. Moreover, the Emax in the data set with Keratinocyte [4] turned out to be 74%; with Keratinocyte [5], 77%. Moreover, the Emax at 10 µM in data set [7] turned out to be 114%. Besides, in data set [9], the remaining at 16 h stood at 20%.
